Measurements: ChEMBL document CHEMBL1144780, “Synthesis and SAR of new pyrrolo[2,1-f][1,2,4]triazines as potent p38 alpha MAP kinase inhibitors” (Bioorg Med Chem Lett, 2008)

How the values were obtained:
PBMC = experiment: Inhibition of LPS-stimulated TNFalpha production in human PBMCs; type: functional, cell-based
In short: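 PBMCs from heparinized healthy-volunteer blood isolated by Ficoll-Hypaque and resuspended at 5 × 10⁶/mL in RPMI with 10% FBS. Cells preincubated with compound for 5 min at rt, then stimulated with LPS (200 ng/mL stock) for 6 h at 37 °C. TNF-α in medium measured by ELISA. IC50 derived by linear regression.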

[1] = biological target: Mitogen-activated protein kinase 14 (Homo sapiens, UniProt Q16539); experiment: Inhibition of p38alpha
Chain of Mitogen-activated protein kinase 14 (Q16539 whole entry): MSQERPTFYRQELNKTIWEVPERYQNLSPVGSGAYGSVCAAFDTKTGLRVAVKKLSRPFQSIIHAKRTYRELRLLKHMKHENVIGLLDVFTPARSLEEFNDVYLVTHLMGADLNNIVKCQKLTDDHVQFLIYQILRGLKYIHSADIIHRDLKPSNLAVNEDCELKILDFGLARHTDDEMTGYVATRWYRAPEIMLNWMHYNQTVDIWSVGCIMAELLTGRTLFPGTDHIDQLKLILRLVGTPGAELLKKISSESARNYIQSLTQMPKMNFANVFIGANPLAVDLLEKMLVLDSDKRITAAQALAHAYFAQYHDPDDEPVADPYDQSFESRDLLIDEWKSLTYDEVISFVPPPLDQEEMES

Mus musculus = experiment: Inhibition of LPS-induced TNFalpha production in BALB/c mouse at 10 mg/kg, po relative to control; type: functional
In short: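 Female BALB/c mice, 6–8 weeks old, n = 8 per group, given 10 mg/kg by oral gavage in PEG 300; vehicle controls received PEG300 alone. LPS (E. coli O111:B4, 50 µg/kg) given ip 30 min after dosing. Blood taken 90 min after LPS and serum TNF-α measured by ELISA. Inhibition relative to vehicle, means SD, ANOVA.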

Compound: CNC(=O)c1cn2ncnc(Nc3cc(NC(=O)c4cc(F)cc(N5CCOCC5)c4)ccc3C)c2c1C
- IC50 (PBMC): 14 nM
- IC50 [1]: 4 nM

Compound: Cc1ccc(NC(=O)c2cccc(N3CCOCC3)c2)cc1Nc1ncnn2cc(C(=O)N[C@@H](C)c3ccccc3)c(C)c12
- IC50 (PBMC): 29 nM
- inhibition in vivo at 10 mg/kg (Mus musculus): 87%

Compound: Cc1ccc(NC(=O)c2cc(F)cc(N3CCOCC3)c2)cc1Nc1ncnn2cc(C(=O)N[C@H](C)c3ccccc3)c(C)c12
- IC50 (PBMC): 48 nM
- IC50 [1]: 23 nM

Compound: COC[C@H](C)NC(=O)c1cn2ncnc(Nc3cc(NC(=O)c4cc(F)cc(N5CCOCC5)c4)ccc3C)c2c1C (stereo in doubt; 16)
- IC50 [1]: 2 nM

Compound: Cc1ccc(C(=O)Nc2ccc(C)c(Nc3ncnn4cc(C(=O)N[C@@H](C)c5ccccc5)c(C)c34)c2)cc1
- IC50 (PBMC): 313 nM
- IC50 [1]: 13 nM

Compound: CCNC(=O)c1cn2ncnc(Nc3cc(NC(=O)c4cccc(-n5ccnc5)c4)ccc3C)c2c1C
- IC50 (PBMC): 126 nM
- IC50 [1]: 7 nM

Compound: Cc1ccc(NC(=O)c2ccncc2)cc1Nc1ncnn2cc(C(=O)N[C@@H](C)c3ccccc3)c(C)c12
- IC50 (PBMC): 117 nM
- IC50 [1]: 14 nM

Compound: Cc1ccc(NC(=O)c2cc(F)cc(N3CCOCC3)c2)cc1Nc1ncnn2ccc(C)c12
- IC50 (PBMC): 98 nM
- IC50 [1]: 27 nM

Compound: CCOC(=O)c1cn2ncnc(Nc3cc(NC(=O)c4cc(F)cc(N5CCOCC5)c4)ccc3C)c2c1C
- IC50 (PBMC): 4 nM
- IC50 [1]: 2 nM

Compound: Cc1ccc(NC(=O)c2cc(F)cc(N3CCOCC3)c2)cc1Nc1ncnn2cc(C(=O)N[C@@H](C)c3ccccc3)c(C)c12
- IC50 (PBMC): 2 nM
- Ki [1]: 0.54 nM

Compound: CCNC(=O)c1cn2ncnc(Nc3cc(NC(=O)c4cccc(-n5cccn5)c4)ccc3C)c2c1C
- IC50 [1]: 123 nM

Compound: COC[C@H](C)NC(=O)c1cn2ncnc(Nc3cc(NC(=O)c4ccc(C#N)cc4)ccc3C)c2c1C
- IC50 (PBMC): 65 nM

Compound: Cc1ccc(NC(=O)c2cc(F)cc(N3CCOCC3)c2)cc1Nc1ncnn2cc(C(=O)O)c(C)c12
- IC50 (PBMC): > 1000 nM
- IC50 [1]: 1 nM

Compound: CCCNC(=O)c1cn2ncnc(Nc3cc(NC(=O)c4cc(F)cc(N5CCOCC5)c4)ccc3C)c2c1C
- IC50 (PBMC): 4 nM
- IC50 [1]: 5 nM

Compound: CCNC(=O)c1cn2ncnc(Nc3cc(NC(=O)c4cc(F)cc(N5CCOCC5)c4)ccc3C)c2c1C
- IC50 (PBMC): 2 nM
- Ki [1]: 0.42 nM

Compound: Cc1cccc(C(=O)Nc2ccc(C)c(Nc3ncnn4cc(C(=O)N[C@@H](C)c5ccccc5)c(C)c34)c2)c1
- IC50 (PBMC): 259 nM
- IC50 [1]: 94 nM

Compound: Cc1ccc(NC(=O)c2ccnc(N3CCOCC3)c2)cc1Nc1ncnn2cc(C(=O)N[C@@H](C)c3ccccc3)c(C)c12
- IC50 (PBMC): 43 nM
- inhibition in vivo at 10 mg/kg (Mus musculus): 89%

Compound: Cc1ccc(NC(=O)c2ccc(C#N)cc2)cc1Nc1ncnn2cc(C(=O)N[C@@H](C)c3ccccc3)c(C)c12
- IC50 (PBMC): 11 nM
- Ki [1]: 3.4 nM

Compound: Cc1ccc(NC(=O)c2cc(F)cc(N3CCOCC3)c2)cc1Nc1ncnn2cc(C(=O)N(C)C)c(C)c12
- IC50 (PBMC): 212 nM
- IC50 [1]: 63 nM

Compound: CCNC(=O)c1cn2ncnc(Nc3cc(NC(=O)c4cccc(N5CCCC5=O)c4)ccc3C)c2c1C
- IC50 (PBMC): 633 nM
- IC50 [1]: 16 nM

Compound: Cc1ccc(NC(=O)c2c(Cl)cccc2Cl)cc1Nc1ncnn2cc(C(=O)N[C@@H](C)c3ccccc3)c(C)c12
- IC50 [1]: > 1000 nM

Compound: CCNC(=O)c1cn2ncnc(Nc3cc(NC(=O)c4cccc(N5CCN(C)CC5)c4)ccc3C)c2c1C
- IC50 [1]: 924 nM

Compound: COC[C@H](C)NC(=O)c1cn2ncnc(Nc3cc(NC(=O)c4cc(F)cc(N5CCOCC5)c4)ccc3C)c2c1C (stereo in doubt; 39)
- IC50 (PBMC): 7 nM
- IC50 [1]: 2 nM

Compound: Cc1ccc(NC(=O)c2cccc(C(F)(F)F)c2)cc1Nc1ncnn2cc(C(=O)N[C@@H](C)c3ccccc3)c(C)c12
- IC50 (PBMC): 72 nM
- IC50 [1]: 32 nM

Compound: Cc1ccc(NC(=O)c2ccccc2)cc1Nc1ncnn2cc(C(=O)N[C@@H](C)c3ccccc3)c(C)c12
- IC50 (PBMC): 52 nM
- IC50 [1]: 19 nM

Compound: Cc1ccc(NC(=O)c2cc(F)cc(N3CCOCC3)c2)cc1Nc1ncnn2cc(C(=O)NCCN(C)C)c(C)c12
- IC50 (PBMC): 18 nM
- IC50 [1]: 10 nM

Compound: Cc1ccc(NC(=O)c2cc(C(F)(F)F)cc(C(F)(F)F)c2)cc1Nc1ncnn2cc(C(=O)N[C@@H](C)c3ccccc3)c(C)c12
- IC50 [1]: > 1000 nM

Compound: Cc1ccc(NC(=O)c2cc(F)cc(N3CCOCC3)c2)cc1Nc1ncnn2cc(C(=O)NC(C)C)c(C)c12
- IC50 (PBMC): 6 nM
- IC50 [1]: 5 nM

Compound: COC[C@H](C)NC(=O)c1cn2ncnc(Nc3cc(NC(=O)c4cccc(N5CCOCC5)c4)ccc3C)c2c1C
- IC50 (PBMC): 29 nM
- IC50 [1]: 12 nM

Compound: Cc1ccc(NC(=O)c2cc(F)cc(N3CCOCC3)c2)cc1Nc1ncnn2cc(C(N)=O)c(C)c12
- IC50 (PBMC): 19 nM
- IC50 [1]: 3 nM

Compound: CCNC(=O)c1cn2ncnc(Nc3cc(NC(=O)c4ccc(C#N)cc4)ccc3C)c2c1C
- IC50 (PBMC): 46 nM
- IC50 [1]: 23 nM

Compound: CCNC(=O)c1cn2ncnc(Nc3cc(NC(=O)c4cccc(N5CCOCC5)c4)ccc3C)c2c1C
- IC50 (PBMC): 45 nM
- inhibition in vivo at 10 mg/kg (Mus musculus): 84%
- Ki [1]: 0.98 nM

Compound: CCNC(=O)c1cn2ncnc(Nc3cc(NC(=O)c4ccnc(N5CCOCC5)c4)ccc3C)c2c1C
- IC50 (PBMC): 287 nM
- IC50 [1]: 2 nM
